Source: ChEMBL document CHEMBL4350993, “Dipropargyl substituted diphenylpyrimidines as dual inhibitors of monoamine oxidase and acetylcholinesterase” (Eur J Med Chem, 2019)
The source made the active and inactive calls. The rule behind the calls is not given here.

Assays:
[1] = target: T1, Amine oxidase [flavin-containing] A (Homo sapiens, UniProt P21397); assay: Inhibition of human recombinant microsomal MAO- A expressed in baculovirus infected BTI-TN-5B1- 4 cells assessed as reduction in production of H202 at 50 uM using p-tyramine as substrate incubated for 30 mins followed by substrate addition by horse radish peroxidase/Amplex red reagent based fluorescence assay; conditions: 0.5 h
T1 sequence (P21397 whole entry): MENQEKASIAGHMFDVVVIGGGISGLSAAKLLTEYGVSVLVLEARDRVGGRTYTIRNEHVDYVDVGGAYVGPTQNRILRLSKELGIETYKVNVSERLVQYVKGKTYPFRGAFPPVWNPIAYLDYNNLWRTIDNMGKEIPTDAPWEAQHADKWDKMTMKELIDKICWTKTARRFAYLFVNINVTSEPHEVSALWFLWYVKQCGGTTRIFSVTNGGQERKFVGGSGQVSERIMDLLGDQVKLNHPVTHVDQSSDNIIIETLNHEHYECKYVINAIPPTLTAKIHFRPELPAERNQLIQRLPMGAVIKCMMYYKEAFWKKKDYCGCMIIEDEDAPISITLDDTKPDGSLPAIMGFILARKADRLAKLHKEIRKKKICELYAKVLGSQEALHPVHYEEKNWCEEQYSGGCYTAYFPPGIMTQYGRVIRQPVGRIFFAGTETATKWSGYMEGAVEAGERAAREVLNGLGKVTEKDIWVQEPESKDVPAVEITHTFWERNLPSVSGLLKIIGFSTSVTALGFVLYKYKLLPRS
Outline: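 Recombinant hMAO-A (1.1 µg protein) preincubated 30 min at 37 °C with test compound in 0.05 M sodium phosphate, pH 7.4. Reaction started with (final) 200 µM Amplex Red, 1 U/mL HRP and 1 mM p-tyramine. After 30 min in the dark, H2O2 read by fluorescence (ex 545/em 590 nm) at 37 °C. Background without enzyme subtracted; vehicle control.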

[2] = target: T2, Amine oxidase [flavin-containing] B (Homo sapiens, UniProt P27338); assay: Inhibition of human recombinant microsomal MAO-B expressed in baculovirus infected BTI-TN-5B1-4 cells assessed as reduction in production of H202 using p-tyramine as substrate incubated for 30 mins followed by substrate addition by horse radish peroxidase/Amplex red reagent based fluorescence assay; format: cell-based
T2 sequence (P27338 whole entry): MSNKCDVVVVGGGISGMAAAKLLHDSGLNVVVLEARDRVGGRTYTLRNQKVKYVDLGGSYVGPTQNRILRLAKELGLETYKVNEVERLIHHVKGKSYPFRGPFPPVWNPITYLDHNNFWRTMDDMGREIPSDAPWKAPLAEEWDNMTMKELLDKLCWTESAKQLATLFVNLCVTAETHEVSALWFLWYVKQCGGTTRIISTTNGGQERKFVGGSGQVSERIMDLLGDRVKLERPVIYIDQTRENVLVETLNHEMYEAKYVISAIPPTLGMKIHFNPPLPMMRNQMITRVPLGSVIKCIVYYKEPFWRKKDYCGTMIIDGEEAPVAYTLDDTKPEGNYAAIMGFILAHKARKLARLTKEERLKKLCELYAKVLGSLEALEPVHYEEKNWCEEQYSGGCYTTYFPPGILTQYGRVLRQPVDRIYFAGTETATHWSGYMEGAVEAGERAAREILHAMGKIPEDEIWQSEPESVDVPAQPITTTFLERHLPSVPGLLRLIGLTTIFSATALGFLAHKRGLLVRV

[3] = target: T1, Amine oxidase [flavin-containing] A; assay: Inhibition of human recombinant microsomal MAO-A expressed in baculovirus infected BTI-TN-5B1-4 cells assessed as reduction in production of H202 using p-tyramine as substrate incubated for 30 mins followed by substrate addition by horse radish peroxidase/Amplex red reagent based fluorescence assay; format: cell-based
Homo sapiens = species: Homo sapiens; assay: Selectivity index, ratio of IC50 for human recombinant microsomal MAO- A expressed in baculovirus infected BTI-TN-5B1- 4 cells using p-tyramine as substrate to IC50 for human recombinant microsomal MAO- B expressed in baculovirus infected BTI-TN-5B1- 4 cells using p-tyramine as substrate by horse radish peroxidase/Amplex red reagent based fluorescence assay
Outline: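 Recombinant hMAO-A (1.1 µg) or hMAO-B (7.5 µg) preincubated with inhibitor over a concentration range for 30 min at 37 °C in 0.05 M sodium phosphate, pH 7.4. Reaction started with 1 mM p-tyramine, 200 µM Amplex Red and 1 U/mL HRP (final concentrations). H₂O₂ was read by fluorescence (ex 545/em 590 nm) after 30 min dark incubation. Background without enzyme was subtracted; vehicle served as control.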

Acetylcholinesterase = Acetylcholinesterase (Electrophorus electricus, UniProt O42275); assay: Inhibition of electric eel AChE assessed as reduction in production of H202 using acetylcholine as substrate incubated for 15 mins followed by substrate addition by horse radish peroxidase/Amplex red reagent based fluorescence assay
Chain of Acetylcholinesterase (O42275 whole entry): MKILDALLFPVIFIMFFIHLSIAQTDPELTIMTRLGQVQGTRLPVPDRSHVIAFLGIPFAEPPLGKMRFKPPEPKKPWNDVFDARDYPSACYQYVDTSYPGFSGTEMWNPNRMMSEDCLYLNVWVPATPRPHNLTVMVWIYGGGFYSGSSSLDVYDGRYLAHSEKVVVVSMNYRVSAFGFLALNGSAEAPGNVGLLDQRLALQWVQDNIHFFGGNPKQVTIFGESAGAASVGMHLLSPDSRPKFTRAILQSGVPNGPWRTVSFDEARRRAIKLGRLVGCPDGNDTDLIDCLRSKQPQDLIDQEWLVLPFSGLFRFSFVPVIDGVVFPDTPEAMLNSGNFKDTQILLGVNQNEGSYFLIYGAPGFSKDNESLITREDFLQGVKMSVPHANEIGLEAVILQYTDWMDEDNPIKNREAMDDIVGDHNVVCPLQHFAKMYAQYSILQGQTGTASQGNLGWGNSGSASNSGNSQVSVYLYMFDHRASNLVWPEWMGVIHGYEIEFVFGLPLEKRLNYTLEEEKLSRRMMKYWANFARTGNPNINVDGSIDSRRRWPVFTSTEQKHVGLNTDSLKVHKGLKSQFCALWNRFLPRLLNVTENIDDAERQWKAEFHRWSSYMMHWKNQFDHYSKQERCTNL

[4] = target: Acetylcholinesterase (Electrophorus electricus) (UniProt O42275); assay: Reversible inhibition of electric eel AChE assessed as recovery of enzyme activity at IC50 using acetylcholine as substrate relative to control
Chain of Acetylcholinesterase (Electrophorus electricus) (O42275 24-633 limits assumed): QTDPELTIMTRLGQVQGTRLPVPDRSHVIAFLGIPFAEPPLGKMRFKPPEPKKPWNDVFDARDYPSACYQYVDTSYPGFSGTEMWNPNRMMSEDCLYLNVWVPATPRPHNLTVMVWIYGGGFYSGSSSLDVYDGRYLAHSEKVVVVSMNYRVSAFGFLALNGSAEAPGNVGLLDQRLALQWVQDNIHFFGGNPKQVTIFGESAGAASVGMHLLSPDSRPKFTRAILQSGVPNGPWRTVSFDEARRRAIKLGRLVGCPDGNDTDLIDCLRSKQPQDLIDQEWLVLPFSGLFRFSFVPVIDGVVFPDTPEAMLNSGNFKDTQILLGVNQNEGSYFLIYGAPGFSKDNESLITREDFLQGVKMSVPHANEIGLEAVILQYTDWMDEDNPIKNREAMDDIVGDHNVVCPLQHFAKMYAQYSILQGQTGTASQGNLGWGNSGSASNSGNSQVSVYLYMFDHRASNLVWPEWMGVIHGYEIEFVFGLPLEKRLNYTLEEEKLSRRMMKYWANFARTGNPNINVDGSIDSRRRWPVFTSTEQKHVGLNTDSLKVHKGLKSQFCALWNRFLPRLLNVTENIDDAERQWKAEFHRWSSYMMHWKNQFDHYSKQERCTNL

SH-SY5Y [5] = assay: Inhibition of ROS generation in human SH-SY5Y cells at 25 uM measured after 24 hrs by DCF-DA dye based fluorescence assay relative to control; format: functional
Outline: (§1)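 SH-SY5Y cells, about 10,000/well, grown 24 h in DMEM/F-12 with 10% FBS, horse serum and 1% penicillin. Washed with PBS, then exposed to compound without FBS for 24 h (1, 5, 25 μM). Rinsed three times in PBS, loaded with H2DCF-DA (50 μM) for 30 min at 37 °C, rinsed again. Fluorescence read at ex 478 / em 518 nm.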

[6] = target: Acetylcholinesterase (Electrophorus electricus) (UniProt O42275); assay: Reversible inhibition of electric eel AChE assessed as recovery of enzyme activity at 0.1 times IC50 using acetylcholine as substrate relative to control
[7] = Metal chelating activity of the compound assessed as formation of Cu2+ complex at 50 uM by UV-vis spectrophotometric analysis
Outline: (§2)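 Absorption spectra recorded by UV–vis spectrophotometry for compound alone (50 μM final) and with CuSO₄, FeSO₄ or FeCl₃ (50 μM final); chelation judged from spectral change.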

SH-SY5Y [8] = assay: Inhibition of ROS generation in human SH-SY5Y cells at 5 uM measured after 24 hrs by DCF-DA dye based fluorescence assay relative to control; format: functional; outline: as §1
SH-SY5Y [9] = assay: Neuroprotective activity against 6-OHDA induced toxicity in human SH-SY5Y cells assessed as cell viability at 25 uM preincubated for 4 hrs followed by 6-OHDA addition and measured after 24 hrs by MTT assay (reference value: 48.52 %); format: functional; conditions: read-out: Activity
[10] = Cytotoxicity against human SH-SY5Y cells assessed as cell viability at 25 uM measured after 24 hrs by MTT assay relative to control; format: cell-based; conditions: read-out: Activity
Outline: (§3)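 SH-SY5Y cells, about 10,000/well, grown 24 h in DMEM/F-12 with 10% FBS, horse serum and 1% penicillin. Exposed to compound at 1, 5 or 25 μM for 24 h, serum-free, at 37 °C, 5% CO2. MTT added, 4 h at 37 °C, formazan dissolved in DMSO, OD read at 595 nm. Viability expressed relative to control.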

[11] = Cytotoxicity against human SH-SY5Y cells assessed as cell viability at 1 uM measured after 24 hrs by MTT assay relative to control; format: cell-based; conditions: read-out: Activity; outline: as §3
SH-SY5Y [12] = assay: Neuroprotective activity against 6-OHDA induced toxicity in human SH-SY5Y cells assessed as cell viability at 5 uM preincubated for 4 hrs followed by 6-OHDA addition and measured after 24 hrs by MTT assay (reference value: 48.52 %); format: functional; conditions: read-out: Activity
[13] = Octanol/water partition coefficient, logP of compound; format: physicochemical
SH-SY5Y [14] = assay: Inhibition of ROS generation in human SH-SY5Y cells at 1 uM measured after 24 hrs by DCF-DA dye based fluorescence assay relative to control; format: functional; outline: as §1
SH-SY5Y [15] = assay: Neuroprotective activity against 6-OHDA induced toxicity in human SH-SY5Y cells assessed as cell viability at 1 uM preincubated for 4 hrs followed by 6-OHDA addition and measured after 24 hrs by MTT assay (reference value: 48.52 %); format: functional; conditions: read-out: Activity
[16] = Metal chelating activity of the compound assessed as formation of Fe3+ complex at 50 uM by UV-vis spectrophotometric analysis; outline: as §2
[17] = target: Acetylcholinesterase (Electrophorus electricus) (UniProt O42275); assay: Reversible inhibition of electric eel AChE assessed as recovery of enzyme activity at 10 times IC50 using acetylcholine as substrate relative to control
[18] = target: Acetylcholinesterase (Electrophorus electricus) (UniProt O42275); conditions: at 1 to 5 µM
[19] = target: Acetylcholinesterase (Electrophorus electricus) (UniProt O42275); assay: Reversible inhibition of electric eel AChE assessed as recovery of enzyme activity at 100 times IC50 using acetylcholine as substrate relative to control
[20] = Cytotoxicity against human SH-SY5Y cells assessed as cell viability at 5 uM measured after 24 hrs by MTT assay relative to control; format: cell-based; conditions: read-out: Activity; outline: as §3
[21] = Metal chelating activity of the compound assessed as formation of Fe2+ complex at 50 uM by UV-vis spectrophotometric analysis; outline: as §2

Structure (SMILES)	inhibition at 50 µM [1]	IC50 [2]	IC50 ([3]; bti-tn-5b1-4)	Ratio IC50 (Homo sapiens)	IC50 (Acetylcholinesterase)	IC50 ([3]; read-out: IC50)	other results
C#CCOc1ccccc1-c1cc(-c2ccccc2OCC#C)nc(-c2ccccc2)n1	< 50%	13.8 µM	Not Active	> 4	8.12 µM		
C#CCOc1ccc(-c2cc(-c3cccc(OCC#C)c3)nc(N)n2)cc1		1.49 µM		16.1	1.74 µM	24.1 µM	inhibition [4]: 41.8%; inhibition at 25 µM (SH-SY5Y [5]): 41%; inhibition [6]: 82.8%; Activity [7]: inactive; inhibition at 5 µM (SH-SY5Y [8]): 47.2%; viability at 25 µM (SH-SY5Y [9]): 52.3%; viability at 24 h, 25 µM [10]: 69.2%; viability at 24 h, 1 µM [11]: 87.3%; viability at 5 µM (SH-SY5Y [12]): 59.5%; logP [13]: 4.51; inhibition at 1 µM (SH-SY5Y [14]): 68.3%; viability at 1 µM (SH-SY5Y [15]): 60.5%; Activity [16]: inactive; inhibition [17]: 12.3%; inhibition [18]: Active; inhibition [19]: 7.35%; viability at 24 h, 5 µM [20]: 79.6%; Activity [21]: inactive
C#CCOc1ccc(-c2cc(-c3ccc(OCC#C)c(OC)c3)nc(N)n2)cc1	< 50%	20 µM	Not Active	> 3	4.58 µM		
C#CCOc1ccc(-c2cc(-c3ccc(OCC#C)c(OCC)c3)nc(C)n2)cc1	< 50%	11 µM	Not Active	> 5	6.38 µM		
C#CCOc1cccc(-c2cc(-c3cccc(OCC#C)c3)nc(-c3ccccc3)n2)c1	< 50%	23.4 µM	Not Active	> 3	6.73 µM		
C#CCOc1cccc(-c2cc(-c3cccc(OCC#C)c3)nc(N)n2)c1	< 50%	22.1 µM	Not Active	> 3	6.99 µM		
C#CCOc1ccc(-c2cc(-c3ccc(OCC#C)cc3)nc(-c3ccccc3)n2)cc1		12.3 µM		2.1	7.53 µM	25.6 µM	
C#CCOc1ccc(-c2cc(-c3cccc(OCC#C)c3)nc(-c3ccccc3)n2)cc1		17.7 µM		1.5	4.39 µM	25.8 µM	
C#CCOc1ccccc1-c1cc(-c2ccccc2OCC#C)nc(N)n1	< 50%	11.1 µM	Not Active	> 5	5.19 µM		
C#CCOc1ccc(-c2cc(-c3ccc(OCC#C)cc3)nc(N)n2)cc1		3.3 µM		9.7	1.35 µM	32.1 µM	inhibition [4]: 42.4%; inhibition at 25 µM (SH-SY5Y [5]): 25.9%; inhibition [6]: 66.5%; Activity [7]: inactive; inhibition at 5 µM (SH-SY5Y [8]): 30%; viability at 25 µM (SH-SY5Y [9]): 53.6%; viability at 24 h, 25 µM [10]: 72.6%; viability at 24 h, 1 µM [11]: 79%; viability at 5 µM (SH-SY5Y [12]): 62.4%; logP [13]: 4.52; inhibition at 1 µM (SH-SY5Y [14]): 89.8%; viability at 1 µM (SH-SY5Y [15]): 66.6%; Activity [16]: inactive; inhibition [17]: 10.2%; inhibition [19]: 3.4%; viability at 24 h, 5 µM [20]: 73%; Activity [21]: inactive
C#CCOc1ccc(-c2cc(-c3ccccc3OCC#C)nc(N)n2)cc1		22.1 µM		1.3	1.81 µM	28.6 µM	
C#CCOc1ccc(-c2cc(-c3ccc(OCC#C)c(OC)c3)nc(-c3ccccc3)n2)cc1		15.7 µM		1.6	6.99 µM	24.9 µM	
C#CCOc1ccc(-c2cc(-c3ccc(OCC#C)c(OCC)c3)nc(-c3ccccc3)n2)cc1	< 50%	29 µM	Not Active	> 2	6.94 µM		
C#CCOc1ccc(-c2cc(-c3ccc(OCC#C)c(OCC)c3)nc(N)n2)cc1	< 50%	14 µM	Not Active	> 4	7.05 µM		
C#CCOc1ccc(-c2cc(-c3ccc(OCC#C)cc3)nc(C)n2)cc1		7.83 µM		4.4	1.76 µM	34.1 µM	
C#CCOc1ccc(-c2cc(-c3ccccc3OCC#C)nc(-c3ccccc3)n2)cc1		14.4 µM		1.5	7.25 µM	22 µM	
C#CCOc1ccc(-c2cc(-c3ccc(OCC#C)c(OC)c3)nc(C)n2)cc1		21.1 µM		1.2	5.92 µM	25 µM	
C#CCOc1ccc(-c2cc(-c3cccc(OCC#C)c3)nc(C)n2)cc1		8.09 µM		2.6	5.88 µM	21.1 µM	
C#CCOc1ccc(-c2cc(-c3ccccc3OCC#C)nc(C)n2)cc1		18.1 µM		1.3	2.56 µM	23.2 µM	
